Tests used:
[1] = system: Nucleic Acid; assay: Denaturation temperature change on binding to AT to poly (dA)-poly(dT); type: functional
Procedure, shortened: (§1)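 Synthetic homopolymer, poly(dA)·poly(dT) or poly(dG-dC)·poly(dG-dC), at an initial absorbance of 0.15 A259. Samples were heated at 18 °C/h while absorbance at 259 nm was logged every 0.2 °C. Tm was taken as the curve midpoint between graphically chosen start and end temperatures. ΔTm is relative to the free polymer's Tm in the same run, averaged over at least two determinations with standard errors.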

[2] = system: Nucleic Acid; assay: Denaturation temperature change on binding on GC to poly(dGC)-poly(dGC); type: functional; procedure, shortened: as §1
[3] = system: Calf thymus DNA; assay: Denaturation temperature change on binding to calf thymus DNA; type: functional
Procedure, shortened: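 Calf thymus DNA at an initial absorbance of 0.3 A259 was heated at 18 °C/h, recording absorbance at 259 nm at 0.2 °C intervals. The melting midpoint was set from graphically selected start and end temperatures. ΔTm was taken against the DNA-alone Tm from the same experiment, as the mean of at least two determinations with standard errors.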

[4] = system: Nucleic Acid; assay: DNA binding property estimated by measuring denaturation temperature on GC to poly (dGC)-poly(dGC), normalized to ethidium bromide
[5] = system: Nucleic Acid; assay: DNA binding activity as denaturation temperatures on AT to poly (dA)-poly(dT) normalized to ethidium bromide; type: functional

Row | Structure (SMILES) | ΔTm [1] | ΔTm [2] | ΔTm [3] | ΔTm [4] | ΔTm [5]
1 | N=C(N)c1ccc(OCCCCCCOc2ccc(C(=N)N)cc2N)c(N)c1 | 18.4 | 2.8 | 9.5 | 0.5 | 1.9
2 | N=C(N)c1ccc(-c2cc3ccc(C(=N)N)cc3[nH]2)cc1 | 42 | 6.9 | 21.5 | 1.3 | 4.2
3 | COc1cc(C(=N)N)ccc1OCCCOc1ccc(C(=N)N)cc1OC | 38 | 3.4 | 16.3 | 0.6 | 3.8
4 | Cn1cc(NC(=O)c2cc(NC(=O)c3cc(NC=O)cn3C)cn2C)cc1C(=O)NCCC(=N)N | 30.5 | 1.9 | 11.5 | 0.4 | 3.1
5 | N=C(N)c1ccc(NCCCCCNc2ccc(C(=N)N)cc2N)c(N)c1 | 20.9 | 3.3 | 11 | 0.6 | 2.1
6 | N=C(N)c1ccc(NCCCNc2ccc(C(=N)N)cc2[N+](=O)[O-])c([N+](=O)[O-])c1 | 26.6 | 5 | 12.4 | 0.9 | 2.7
7 | N=C(N)c1ccc(NCCCCCCNc2ccc(C(=N)N)cc2N)c(N)c1 | 15 | 3.6 | 8.3 | 0.7 | 1.5
8 | N=C(N)c1ccc(OCCCCCOc2ccc(C(=N)N)cc2Cl)c(Cl)c1 | 24.3 | 4.6 | 10.5 | 0.9 | 2.5
9 | N=C(N)c1cccc(OCCCOc2cccc(C(=N)N)c2)c1 | 8.5 | 3 | 7.6 | 0.6 | 0.9
10 | N=C(N)c1cccc(OCCCCCOc2cccc(C(=N)N)c2)c1 | 7.6 | 2.2 | 7.6 | 0.4 | 0.8
11 | N=C(N)c1ccc(OCCOc2ccc(C(=N)N)cc2[N+](=O)[O-])c([N+](=O)[O-])c1 | 10.3 | 1.9 | 5.6 | 0.4 | 1
12 | N=C(N)c1ccc(NCCCNc2ccc(C(=N)N)cc2)cc1 | 25.7 | 3 | 11.6 | 0.6 | 2.6
13 | Cn1cc(NC(=O)c2cc(NC(=O)CNC(=N)N)cn2C)cc1C(=O)NCCC(=N)N | 46.6 | 1.1 | 19 | 0.2 | 4.7
14 | N=C(N)c1ccc(OCCCOc2ccc(C(=N)N)cc2N)c(N)c1 | 32.2 | 5.2 | 13.6 | 1 | 3.3
15 | COc1cc(C(=N)N)ccc1OCCCCCOc1ccc(C(=N)N)cc1OC | 27.2 | 2.7 | 12 | 0.5 | 2.7
16 | N=C(N)c1ccc(NCCCCNc2ccc(C(=N)N)cc2N)c(N)c1 | 13.2 | 4.6 | 10.5 | 0.9 | 1.3
17 | N=C(N)c1ccc(OCCCCCOc2ccc(C(=N)N)cc2N)c(N)c1 | 20.7 | 3.2 | 10.8 | 0.6 | 2.1
18 | N=C(N)c1ccc(OCCOc2ccc(C(=N)N)cc2N)c(N)c1 | 16.4 | 3 | 8.8 | 0.6 | 1.7
19 | COc1cc(C(=N)N)ccc1OCCCCOc1ccc(C(=N)N)cc1OC | 22.9 | 1.1 | 10.2 | 0.2 | 2.3

Row | Structure (SMILES) | ΔTm [1] | ΔTm [2] | ΔTm [3] | ΔTm [4] | ΔTm [5]
20 | N=C(N)c1cccc(OCCCCCCOc2cccc(C(=N)N)c2)c1 | 8.1 | 2.5 | 7.3 | 0.5 | 0.8
21 | N=C(N)c1ccc(NCCCCCNc2ccc(C(=N)N)cc2[N+](=O)[O-])c([N+](=O)[O-])c1 | 22.1 | 6.2 | 12.7 | 1.2 | 2.2
22 | CC[n+]1c(-c2ccccc2)c2cc(N)ccc2c2ccc(N)cc21 | 12.4 | 9.9 | 12.4 | 1 | 1
23 | N=C(N)c1ccc(OCCCCOc2ccc(C(=N)N)cc2N)c(N)c1 | 19.4 | 3.7 | 9.6 | 0.7 | 2
24 | N=C(N)c1ccc(OCCCCCOc2ccc(C(=N)N)cc2[N+](=O)[O-])c([N+](=O)[O-])c1 | 21.6 | 3.2 | 9.7 | 0.6 | 2.2
25 | N=C(N)c1ccc(OCCCCCCOc2ccc(C(=N)N)cc2)cc1 | 19 | 2.8 | 9.1 | 0.5 | 1.9
26 | N=C(N)c1ccc(OCCCCCOc2ccc(C(=N)N)cc2)cc1 | 22.9 | 3.2 | 10.7 | 0.6 | 2.3
27 | N=C(N)c1ccc(OCCOc2ccc(C(=N)N)cc2)cc1 | 7.5 | 1.3 | 5.4 | 0.2 | 0.8
28 | N=C(N)c1ccc(OCCCOc2ccc(C(=N)N)cc2)cc1 | 32 | 4.5 | 14.7 | 0.8 | 3.2
29 | N=C(N)c1ccc(NCCCCCCNc2ccc(C(=N)N)cc2)cc1 | 12.9 | 2.9 | 9.1 | 0.5 | 1.3
30 | N=C(N)c1ccc(NCCCCCNc2ccc(C(=N)N)cc2)cc1 | 20.7 | 4.4 | 11.3 | 0.8 | 2.1
31 | N=C(N)c1ccc(OCCCCOc2ccc(C(=N)N)cc2Cl)c(Cl)c1 | 20.3 | 4.2 | 8.9 | 0.8 | 2.1
32 | N=C(N)c1ccc(NCCCNc2ccc(C(=N)N)cc2N)c(N)c1 | 25.6 | 4.8 | 12.4 | 0.9 | 2.6
33 | N=C(N)c1ccc(OCCCCOc2ccc(C(=N)N)cc2)cc1 | 17.9 | 3.1 | 8.3 | 0.6 | 1.8
34 | N=C(N)c1ccc(NCCNc2ccc(C(=N)N)cc2N)c(N)c1 | 16.8 | 3 | 9.8 | 0.6 | 1.7
35 | N=C(N)c1ccc(NCCCCNc2ccc(C(=N)N)cc2)cc1 | 18.7 | 2.8 | 10.3 | 0.5 | 1.9
36 | N=C(N)c1cccc(OCCCCOc2cccc(C(=N)N)c2)c1 | 15.2 | 2.6 | 8.1 | 0.5 | 1.5
37 | N=C(N)c1ccc(OCCCCOc2ccc(C(=N)N)cc2[N+](=O)[O-])c([N+](=O)[O-])c1 | 14.7 | 3.5 | 9.6 | 0.7 | 1.5

Source: ChEMBL document CHEMBL1125574, “Structure and DNA binding activity of analogues of 1,5-bis(4-amidinophenoxy)pentane (pentamidine)” (J Med Chem, 1992)
